Assay outcomes deposited in PubChem BioAssay by The Scripps Research Institute Molecular Screening Center.
An excerpt weighted towards active compounds, which were near 3.1% of everything screened.
OX1R antag-1: blocks the human orexin 1 receptor. hit rate 0.43% among 330,000. O43613. AID 434989. CHO/OX1R cells, Fluo-8 calcium fluorescence, orexin A. inhibition, % at 5 µM;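 active = inhibition above its plate's threshold, mean inhibition of all tested compounds on the plate plus 3 SD, cut at about 37% in these data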
Target sequence (O43613 whole entry, looked up): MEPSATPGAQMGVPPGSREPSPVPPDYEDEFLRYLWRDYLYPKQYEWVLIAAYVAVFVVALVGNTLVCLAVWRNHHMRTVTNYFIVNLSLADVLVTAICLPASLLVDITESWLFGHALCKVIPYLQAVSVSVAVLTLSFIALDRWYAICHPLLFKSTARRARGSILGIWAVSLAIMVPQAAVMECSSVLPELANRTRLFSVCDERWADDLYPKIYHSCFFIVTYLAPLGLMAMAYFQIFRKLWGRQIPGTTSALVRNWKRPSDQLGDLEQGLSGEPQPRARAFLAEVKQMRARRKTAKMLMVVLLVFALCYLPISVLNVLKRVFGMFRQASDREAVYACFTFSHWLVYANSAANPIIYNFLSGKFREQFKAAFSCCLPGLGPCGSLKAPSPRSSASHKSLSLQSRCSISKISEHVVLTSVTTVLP
CHO parental Ca: counter-screen for OX1R antagonists: effect in parental CHO cells | parental CHO-K1, ATP-induced calcium, Fluo-8 fluorescence | inhibition, % at 5.6 µM | hit rate 0.63% among 330,000;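 active = inhibition above that plate's mean sample inhibition plus 3 SD, cut at about 26% in these data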
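Material: Parental CHO cells | Reagent: ATP | Compound dosing: Single nominal dose of 5.6 µM per compound | Detection: Intracellular calcium via Fluo-8 no-wash fluorescent dye | Read-out: % inhibition of ATP-induced calcium mobilization | Benchmarks: Low control ATP plus DMSO, high control DMSO only | Replicates: Singlicate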
OX1R antag-2: antagonists of human orexin 1 receptor (OX1R) | inhibition, % at 6.6 µM | hit rate 1.8% among 330,000 | O43613 | OX1R-expressing cells, FRET antagonist read-out; in the data active = inhibition mostly above about 38%, no sharp cut-off; inactive = mostly below about 40%
GPR7 antagonist: blocks human GPR7 receptor signaling; P48145; GPR7-expressing cells, fluorescence antagonist assay; inhibition, % at 4.4 µM; hit rate 1.1% among 290,000; AID 1861; in the data active = inhibition above about 16%, passing the limit was not always enough;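 note: cells stimulated with the agonist NPW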
GalR3 antagonist: blocks the human galanin receptor 3; O60755; AID 651719; inhibition, % at 3 µM; HEK293 GalR3-CNG cAMP membrane potential fluorescence; galR3 body fused to GalR1 C-terminus; hit rate 0.44% among 360,000;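 active = inhibition above the screen-wide average plus 3 SD, cut at about 13% in these data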;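 note: forskolin and galanin both at EC90 stimulate the cells; cAMP rise reported by CNG channel membrane potential dye signal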
GPR7 antag cf: human GPR7 antagonism, confirmation assay. shares compounds with GPR7 antagonist. GPR7-expressing cells, calcium fluorescence antagonist mode. inhibition, % at 4.4 µM. hit rate 52% among 2,400. AID 1952; in the data active = inhibition above about 24%;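 note: stimulated with the GPR7 agonist NPW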
MCHR1 antagonist: counter-screen for GPR7 antagonists: antagonists of human MCHR1 | MCHR1-expressing cells, fluorescence antagonist assay | inhibition, % at 4.4 µM | shares compounds with GPR7 antagonist | hit rate 62% among 2,400; in the data active = inhibition above about 22%
Large screens that a line does not name were inactive (follow-up assays come after a bar, where shown).

Cc1ccc(OCCC(=O)OCC(=O)NCCNC(=O)COC(=O)CCOc2ccc(C)cc2)cc1	none (no result: OX1R antag-1, CHO parental Ca, OX1R antag-2, GPR7 antagonist)
Cc1ccc2nc(N(CCCN(C)C)C(=O)c3ccc(S(=O)(=O)N4CCc5ccccc5C4)cc3)sc2c1	GPR7 antagonist 31.5 | GPR7 antag cf 44.3 | MCHR1 antagonist 33.2
CCOC(=O)Cn1c(=N)n(CCOc2cccc(C)c2)c2ccccc21	none
O=C(c1ccccc1)N(Cc1cccc(Br)c1)C1CCS(=O)(=O)C1 (centres undefined)	GPR7 antagonist 35 | GPR7 antag cf inactive | MCHR1 antagonist inactive
NC(=O)C1CCN(C(=O)c2ccc(Oc3ccccc3)cc2)CC1	none
O=C(NCc1ccccc1)c1cccc(COc2cc(Cl)ccc2Cl)c1	none
Fc1ccc(CNCCC(Cc2ccccc2)c2ccco2)cc1 (centres undefined)	GPR7 antagonist 29 | GPR7 antag cf 44 | MCHR1 antagonist 40
Cc1ccc(C(=O)Nc2ccc(S(=O)(=O)NC3=NCCCCC3)cc2)cc1S(=O)(=O)N1CCOCC1	none (no result: GPR7 antagonist)
O=C(Cn1c2[n+](c3ccc(C(F)(F)F)cc31)CCCCC2)Nc1ccc(Br)cc1	none (no result: GalR3 antagonist)
CN=c1scc(-c2ccc(F)cc2)n1/N=C/c1ccc(O)c(O)c1	GPR7 antagonist 23.1 (no result: OX1R antag-1, CHO parental Ca, OX1R antag-2) | GPR7 antag cf 33.1 | MCHR1 antagonist inactive
COc1ccc2nc(NC(=O)Nc3ccccc3)sc2c1	none
CC(C)CN(C(=O)COC(=O)c1ccc2c(c1)OCO2)c1c(N)n(Cc2ccccc2)c(=O)[nH]c1=O	none (no result: GPR7 antagonist)
CN(C)CCCN(C(=O)c1cc(-c2cccs2)nc2ccccc12)c1nc2ccc(F)cc2s1	GPR7 antagonist 30.0 | GPR7 antag cf 58.2 | MCHR1 antagonist 57.9
COc1ccccc1-n1c(SCC(N)=O)nnc1-c1ccc(S(=O)(=O)N2CCCCC2)cc1	GPR7 antagonist 38.8 | GPR7 antag cf 42.2 | MCHR1 antagonist inactive
Cc1ccc(C)c(N(CC(=O)NC2CCCC2)C(=O)CNC(=O)c2cccs2)c1	none
O=C(Cn1cnc2c(nnn2Cc2ccc(F)cc2)c1=O)OCc1ccccc1	none
O=C(CN1CCN(S(=O)(=O)c2ccc(Br)cc2)CC1)Nc1ccc(F)cc1	GPR7 antagonist 30.3 | GPR7 antag cf 39.3 | MCHR1 antagonist 26.1
O=C(NCCC1=CCCCC1)c1coc(=O)c(Br)c1	GPR7 antagonist 33 | GPR7 antag cf inactive | MCHR1 antagonist 24
COc1ccc(Cl)cc1NC(=O)CSc1nc(C)cc(C)n1	none
FC(F)(F)c1cccc(Cn2c3[n+](c4ccc(C(F)(F)F)cc42)CCCCC3)c1	GPR7 antagonist 24 | GPR7 antag cf 24 | MCHR1 antagonist inactive
CC(CCN1C(Nc2ccccc2)=NC[C@@H]1Cc1ccccc1)c1ccccc1 (some centres undefined)	GPR7 antagonist 38 | GPR7 antag cf 51 | MCHR1 antagonist 25
Fc1ccc(CNc2nc(-c3ccccc3)nc3ccccc23)cc1	none (no result: OX1R antag-1, CHO parental Ca, OX1R antag-2)
CCc1ccc(CNC(=O)Cn2nc(-c3ccccc3)ccc2=O)cc1	GPR7 antagonist 31.1 | GPR7 antag cf inactive | MCHR1 antagonist inactive
CC1(Cc2ccc(Cl)cc2)C(=O)Nc2c(Cl)ccc(Cl)c21 (centres undefined)	none (no result: OX1R antag-1, CHO parental Ca, OX1R antag-2, GPR7 antagonist)
COc1ccc(C=O)cc1CN1CCCN(Cc2ccccc2F)S1(=O)=O	none
COc1cccc(NC(=O)Nc2nnc([C@H]3C[C@H](O)[C@@H](CO)O3)s2)c1	none (no result: OX1R antag-1, CHO parental Ca, OX1R antag-2, GPR7 antagonist)
COc1ccc(N(C)S(=O)(=O)c2cccc(C(=O)NC3CCC(C)CC3)c2)cc1 (centres undefined)	GPR7 antagonist 40.0 | GPR7 antag cf 36.4 | MCHR1 antagonist 48.0
